PKD1 inh: blocks activity of human protein kinase D1. Q15139. PKD1 kinase fluorescence polarization assay. inhibition, % (concentration not given with the values). 200,000 compounds, 0.056% hits
L major viab: reduces viability of Leishmania major promastigotes; resazurin fluorescence viability; 200,000 compounds, 9% hits; inhibition, % at 10 µM;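 note: promastigotes grown with compound for 44 hours at 28 °C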
CHOP inhibitor: CHOP inhibition in unfolded protein response | CHO-K1 CHOP-promoter luciferase, tunicamycin-induced, 15-18 h | inhibition, % at 10 µM | 220,000 compounds, 3.8% hits | AID 2732;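 active = compounds that reduced the stress-induced luciferase reporter signal by more than about 70% of percent inhibition, limit read from the data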;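 note: 0% = tunicamycin plus vehicle and 100% = wells without tunicamycin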
Wee1 degr inh: human Wee1 degradation inhibition, primary screen. P30291. HeLa Luc-Wee1K328M stability, luciferase luminescence; 100% = proteasome inhibitor MG132 effect. reporter increase, % at 5 µM. 220,000 compounds, 1.2% hits;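 active = activation above the mean of all tested compounds plus 3 SD, set per screening run, cut at about 8.8% in these data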;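 note: cells exposed to compound for 20 h before luminescence read; 0% = DMSO alone and 100% = MG132 at 30 µM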
Arbovirus inh: blocks arbovirus infection; arbovirus infection cell-based antiviral screen; inhibition, % at 10 µM; 200,000 compounds, 0.37% hits; AID 1251; in the data active = inhibition above about 30%
Rad51 HR inh: blocks human Rad51 in homologous recombination. 200,000 compounds, 0.085% hits. Q06609. inhibition, % at 10 µM. hRad51 DNA strand exchange, fluorescence dequenching;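 active = inhibition above 40% at the single screening dose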;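 note: 0% = DMSO control wells and 100% = blanks with heterologous ssDNA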
Target sequence (Q06609 whole entry, looked up): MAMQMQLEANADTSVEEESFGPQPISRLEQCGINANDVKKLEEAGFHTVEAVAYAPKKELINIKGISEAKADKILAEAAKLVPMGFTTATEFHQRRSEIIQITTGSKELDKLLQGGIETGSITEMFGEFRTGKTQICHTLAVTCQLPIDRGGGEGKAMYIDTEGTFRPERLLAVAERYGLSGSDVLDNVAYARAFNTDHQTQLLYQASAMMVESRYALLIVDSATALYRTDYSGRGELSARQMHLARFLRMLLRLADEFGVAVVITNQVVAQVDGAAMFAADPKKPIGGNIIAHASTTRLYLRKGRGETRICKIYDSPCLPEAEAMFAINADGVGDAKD
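Material: human Rad51–ssDNA filaments; Probe or stimulus: labelled 47-mer dsDNA for strand exchange; Doses: single 10 µM dose; Incubation: 37 °C 15-min filament assembly, 30-min compound preincubation, 15-min exchange; Technique: FRET fluorescence dequenching, excitation 485 nm, emission 520 nm; Measure: Fluorescence-based percent inhibition, control- and blank-normalised; Benchmarks: plate control and blank wells.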
An asterisk follows results filed as active; x = not tested or not shown. In the library only some 12% were active in any assay of this set; here they are far more common. Cut-off read from the data, not from the text of the source, unless noted: active = inhibition above about 50%; inactive = the rest.

SMILES	PKD1 inh	L major viab	CHOP inhibitor	Wee1 degr inh	Arbovirus inh	Rad51 HR inh
O=C(CNC(=S)N(Cc1ccccc1)Cc1ccccc1F)NCCc1ccc(Cl)cc1	-7	98*	55	-1	-36	-5
c1ccc2c(N3CCCC3)nc(-c3ccncc3)nc2c1	-2	30	32	-1	-29	9
COc1cc(/C=C(\C#N)c2nc3ccccc3[nH]2)c([N+](=O)[O-])cc1OCc1ccccc1	-9	90*	40	1	-5	-38
Cc1cc2nc(C)n(CCCNC(=O)Nc3cccc4ccccc34)c2cc1C	7	5	75*	5	9	-6
O=c1/c(=C\c2cccnc2)sc2nc3ccccc3n12	-5	2	1	-1	2	2
C/C(=C\c1ccco1)C1C(C#N)=C(N)Oc2n[nH]c(-c3ccccc3)c21 (stereo not drawn)	3	38	24	2	-9	-4
Cc1ccc(C(C)C)c(OCC(=O)Nc2ccccc2N2CCN(C)CC2)c1	0	60*	78*	2	1	-8
O=C(NCc1ccc2c(c1)OCO2)c1ccc(COc2cc(Cl)ccc2Cl)o1	-10	10	54	3	-14	12
CC(=O)c1ccc(N/N=C(/C(N)=O)C2=NC(C)(C)Cc3ccccc32)cc1	1	32	19	-1	-17	x
CCC(C)n1c(/C=C/c2ccccc2)nc2ccccc21 (stereo not drawn)	-4	93*	18	1	8	x
CC(Cc1cccs1)NC(=O)Nc1ccc(Cl)c(Cl)c1 (stereo not drawn)	1	61*	49	2	-37	x
CC1CC(C)CN(CCC(=O)Nc2cccc(Cl)c2)C1 (stereo not drawn)	-8	83*	-3	0	10	-6
O=C(Nc1ccc(Cl)cc1)/C(=C/c1cccc(O)c1)c1nc2ccccc2s1	4	100*	107*	1	-34	-12
Cc1cccc(S(=O)(=O)Nc2nc3ccccc3nc2NCc2ccco2)c1	6	-1	1	-1	33*	x
O=C(/C=C/c1ccc(O)cc1)c1ccc(NC2=C(N3CCCCC3)C(=O)c3ccccc3C2=O)cc1	-3	99*	44	-1	-7	6
O=C(Nc1ccccc1)C1=C[C@@H](C2CCCCC2)C[C@@H](OCCCCO)O1	-5	92*	-7	0	1	0
CCOc1ccccc1NC(=O)c1ccc(S(=O)(=O)N(C)C)cc1	-6	-1	28	-2	-2	3
CSc1nc(C)c(CCO)c(=O)[nH]1	-5	-14	9	-2	31*	-2
COc1ccc(/C=N/NC(=O)c2cccc(O)c2)cc1Cn1nc(C)c([N+](=O)[O-])c1C	1	-4	39	4	-13	x
COc1cccc(-n2c(N)c(C(=O)Nc3c(C)n(C)n(-c4ccccc4)c3=O)c3nc4ccccc4nc32)c1	x	x	46	2	x	x
Cc1ccc(/C=C/C(=O)O)cc1S(=O)(=O)Nc1ccc(C(=O)O)cc1	x	x	-4	-2	x	x
c1cc2c3c(cccc3c1)NC1(CCCCC1)N2	-1	49	13	1	-1	-1
COc1cc(NC(=O)c2cc3ccccc3cc2O)c(OC)cc1Cl	x	x	83*	7	x	-1
Cc1ccc(C(C)(C)C)c(OCCOCCN2CCCC2)c1	-3	96*	14	-1	-20	-5
COc1ccc2[nH]c3c(N4CC(C)OC(C)C4)ncnc3c2c1 (stereo not drawn)	2	39	-3	-1	-1	2
SMILES	PKD1 inh	L major viab	CHOP inhibitor	Wee1 degr inh	Arbovirus inh	Rad51 HR inh
C#CC(=O)N(c1ccc(OC)cc1OC)C(C(=O)NC1CCCC1)c1cccs1 (stereo not drawn)	1	94*	107*	-1	-33	11
Cc1cc(C(=O)N/N=C/c2cccc([N+](=O)[O-])c2)c(C)o1	-14	-1	-1	0	-8	8
CCOC(=O)C1=C(C)NC(C)=C(C(=O)OCC)C1c1ccc(OC)cc1	-11	65*	16	1	-4	-4
O=C(NCCCN1CCOCC1)c1cc2ccccc2o1	-7	79*	33	1	0	3
COc1ccc(N(Cc2ccccc2)S(=O)(=O)c2cccc(C(=O)NC3=NCCS3)c2)cc1	0	8	16	-1	-15	6
Cc1cccc(NC(=O)C2SC(=Nc3c(C)cccc3C)C(C(=O)N3CCOCC3)=C2N)c1 (stereo not drawn)	-8	0	14	-2	1	-2
O=C(c1cc(-c2ccc(Cl)cc2)n(-c2ccc(Cl)cc2)n1)N1CCOCC1	-2	21	73*	-1	-34	2
COc1cc(NC(=O)c2cccs2)ccc1NC(=O)c1ccco1	-13	-4	-36	1	-13	-3
O=[N+]([O-])c1ccc2c(c1)N([O-])C1(CCCCC1)[N+]2=O	x	x	95*	0	x	2
Cc1ccc(C)c(OCC(O)CN2CCCCC2C)c1 (stereo not drawn)	-3	91*	-6	-3	3	2
Cc1cc(/C=C2\SC(N)=NC2=O)c(C)n1-c1ccc(F)cc1	2	-1	-6	-1	2	-11
Cc1ccc(S(=O)(=O)Nc2cc(C(=O)NCCN(C)C)ccc2N2CCCCC2)cc1	-6	87*	42	1	-10	-4
c1ccc(CN2CCN(c3nc(-c4ccccc4)nc4ccccc34)CC2)cc1	-8	68*	33	-1	-3	x
COc1ccc(/C(C)=N/OCC(=O)N=Nc2c(O)[nH]c3ccc(Br)cc23)cc1	3	-5	-13	0	-12	x
Cc1cc(/C=C(/C#N)c2cccc(Cl)c2)c(C)n1C	-14	1	48	0	-9	x
CCOC(=O)N1CCN(CC(O)COCCC23CC4CC(CC(C4)C2)C3)CC1 (stereo not drawn)	-6	87*	9	3	-19	10
Cc1occc1C(=O)NNC(=O)Nc1ccc([N+](=O)[O-])cc1	-1	-2	-2	-4	-3	19
COc1ccc(-n2cc3c(-c4cccc(Br)c4)nnc(C)c3n2)cc1	3	59*	-8	-4	-22	3
Cc1ccccc1C(=O)N1CCN(c2ccc([N+](=O)[O-])c(NCc3cccnc3)c2)CC1	3	25	8	0	-4	8
COc1ccc(C2C([N+](=O)[O-])=C(C)N(C)C(=O)N2C)cc1OC (stereo not drawn)	3	20	-5	-2	-9	-3
CC1=CC(C)(C)N=C(Nc2nc(C)c3cc(C)cc(C)c3n2)N1	-2	97*	13	-2	-41	-5
CCCCN(CC)c1nc(-c2ccncc2)nc2ccccc12	-8	8	80*	1	-27	6
O=C(CSc1ccc(Cl)cc1)N1CCN(c2c(Cl)cccc2[N+](=O)[O-])CC1	-15	65*	-1	-1	-13	1
c1ccc2sc(NC3=NCN(CCN4CCOCC4)CN3)nc2c1	3	84*	29	1	8	-4
SC(COCc1ccccc1)CN1CCN(Cc2ccc3c(c2)OCO3)CC1 (stereo not drawn)	-13	58*	-23	2	-12	6
CC1CCCC(NC(=O)COC(=O)CCc2ccccc2)C1C (stereo not drawn)	5	-9	26	-1	0	6

High-throughput results deposited in PubChem BioAssay by several laboratories.
